The source made the active and inactive calls. The calls are words filed in the database; no cut-off is given here.
How the values were obtained:
[1] = Metabolic stability in human liver microsomes assessed as intrinsic clearance; type: ADME, Microsome
[2] = biological target: T1, Delta-type opioid receptor (Homo sapiens, UniProt P41143); experiment: Agonist activity at delta opioid receptor expressed in CHO cells assessed as inhibition of forskolin-stimulated cAMP production by ALPHAscreen assay; type: functional, cell-based
T1 sequence (P41143 whole entry): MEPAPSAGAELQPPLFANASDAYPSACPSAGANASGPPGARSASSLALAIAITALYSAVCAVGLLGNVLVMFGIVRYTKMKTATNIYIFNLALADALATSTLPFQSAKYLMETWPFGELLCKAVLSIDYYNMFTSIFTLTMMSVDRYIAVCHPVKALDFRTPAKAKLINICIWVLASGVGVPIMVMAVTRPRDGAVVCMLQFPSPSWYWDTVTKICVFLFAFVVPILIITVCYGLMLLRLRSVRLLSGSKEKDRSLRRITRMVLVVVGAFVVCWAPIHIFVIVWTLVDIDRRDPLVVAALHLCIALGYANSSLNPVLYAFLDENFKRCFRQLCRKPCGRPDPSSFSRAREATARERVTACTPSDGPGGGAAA
How it was run: (§1)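 CHO cells stably expressing a Flp-In delta opioid receptor construct, grown in DMEM/F12 with 2 mM L-glutamine, 500 µg/ml hygromycin and 10% heat-inactivated FBS. Cells resuspended at 8000 cells/well in HEPES pH 7.4/HBSS buffer with 0.1% BSA, 10 mM MgCl2 and 0.5 mM IBMX. Forskolin 20 µM final, 30 min. cAMP read by ALPHAscreen with biotin-cAMP competition after overnight incubation. EC50 from percentage agonist activity.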

[3] = Selectivity for human recombinant DOR over mu opioid receptor
[4] = biological target: Voltage-gated inwardly rectifying potassium channel KCNH2 (Homo sapiens, UniProt Q12809); experiment: Inhibition of human ERG
Sequence of Voltage-gated inwardly rectifying potassium channel KCNH2 (Q12809 whole entry): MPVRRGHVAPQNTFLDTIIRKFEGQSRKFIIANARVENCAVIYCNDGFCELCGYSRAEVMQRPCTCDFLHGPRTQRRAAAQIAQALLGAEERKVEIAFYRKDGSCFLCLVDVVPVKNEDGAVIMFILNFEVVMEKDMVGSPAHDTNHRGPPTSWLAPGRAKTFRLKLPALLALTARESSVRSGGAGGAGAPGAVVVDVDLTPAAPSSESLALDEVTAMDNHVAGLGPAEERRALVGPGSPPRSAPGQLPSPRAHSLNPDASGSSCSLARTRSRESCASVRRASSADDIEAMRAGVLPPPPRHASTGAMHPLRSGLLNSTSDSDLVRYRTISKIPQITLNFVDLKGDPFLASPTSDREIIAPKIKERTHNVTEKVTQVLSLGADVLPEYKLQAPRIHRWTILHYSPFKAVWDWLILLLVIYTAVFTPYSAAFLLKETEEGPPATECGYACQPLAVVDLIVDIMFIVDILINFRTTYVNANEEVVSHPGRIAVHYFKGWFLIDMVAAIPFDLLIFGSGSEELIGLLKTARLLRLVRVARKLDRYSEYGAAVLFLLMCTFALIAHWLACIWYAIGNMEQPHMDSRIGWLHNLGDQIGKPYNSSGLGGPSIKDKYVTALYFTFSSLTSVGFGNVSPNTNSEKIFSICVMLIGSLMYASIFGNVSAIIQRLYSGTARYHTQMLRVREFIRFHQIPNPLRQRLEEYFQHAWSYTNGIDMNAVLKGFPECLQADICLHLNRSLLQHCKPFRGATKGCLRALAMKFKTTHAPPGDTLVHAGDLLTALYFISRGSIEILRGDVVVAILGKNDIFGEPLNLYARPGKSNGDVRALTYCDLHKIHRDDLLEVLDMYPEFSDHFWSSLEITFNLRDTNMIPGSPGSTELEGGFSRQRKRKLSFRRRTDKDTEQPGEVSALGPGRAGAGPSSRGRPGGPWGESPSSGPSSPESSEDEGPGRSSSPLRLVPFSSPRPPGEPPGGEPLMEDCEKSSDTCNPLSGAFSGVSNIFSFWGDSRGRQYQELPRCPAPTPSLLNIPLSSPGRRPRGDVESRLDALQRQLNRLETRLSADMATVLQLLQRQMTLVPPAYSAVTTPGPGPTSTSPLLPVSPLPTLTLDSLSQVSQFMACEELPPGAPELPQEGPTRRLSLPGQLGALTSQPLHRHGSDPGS

Rattus norvegicus = species on record: Rattus norvegicus; experiment: Inhibition of neuropathic pain in rat electromyography model; type: functional
How it was run: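 Rat electromyography (EMG) pain model. Agonist given by infusion protocol (bolus + continuous infusion) at 76 µg/kg + 72 µg/kg/hr, 240 µg/kg + 290 µg/kg/hr, or 660 µg/kg + 920 µg/kg/hr to reach target plasma levels. Mean free plasma concentration measured at each dose. Read-out: EMG response inhibition relative to control animals.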

Clearance in rat = conditions: in vivo
Canis familiaris = species on record: Canis familiaris; experiment: Effect on QTC prolongation in Beagle dog at 291 nM free plasma concentration; type: functional, organism-based; conditions: Canis lupus familiaris
[5] = biological target: T1, Delta-type opioid receptor; experiment: Agonist activity at human recombinant delta opioid receptor expressed in CHO cells assessed as inhibition of forskolin-stimulated cAMP production by ALPHAscreen assay relative to BW373U86; type: functional, cell-based; how it was run: as §1
Mu-type opioid receptor = Mu-type opioid receptor (Homo sapiens, UniProt P35372); experiment: Agonist activity at mu opioid receptor; type: functional
Sequence of Mu-type opioid receptor (P35372 whole entry): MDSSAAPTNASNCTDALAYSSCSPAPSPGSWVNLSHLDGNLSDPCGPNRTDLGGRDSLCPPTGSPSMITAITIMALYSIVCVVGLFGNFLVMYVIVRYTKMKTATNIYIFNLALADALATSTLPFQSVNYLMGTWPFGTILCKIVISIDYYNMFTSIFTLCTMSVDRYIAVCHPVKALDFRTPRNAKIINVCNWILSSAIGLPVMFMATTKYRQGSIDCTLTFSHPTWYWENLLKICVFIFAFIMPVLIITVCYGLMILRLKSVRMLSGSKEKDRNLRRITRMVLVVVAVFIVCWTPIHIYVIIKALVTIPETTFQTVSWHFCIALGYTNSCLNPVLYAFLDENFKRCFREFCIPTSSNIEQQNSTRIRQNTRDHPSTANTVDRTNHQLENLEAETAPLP

Structure (SMILES)	microsomal CLint [1] [µL/min/mg]	EC50 [2] [nM]	fold change (FC) [3]	Ki [4] [nM]	also measured
Nc1ccnc(N2CCC(NC(=O)[C@@H]3CCCO3)(c3ccccc3)CC2)c1	13	171	50	–	–
COc1ccc(C(=O)NC2(c3ccccc3)CCN(c3cc(N)ccn3)CC2)c(OC)c1	43	14	50	–	–
Nc1ccnc(N2CCC(NC(=O)c3ccccn3)(c3ccccc3)CC2)c1	14	60	50	548	–
COc1cccc(C2(C)CN(c3cc(N)ccn3)C2)c1	–	846	2	1840	–
CCN(CC)C(=O)[C@H]1OC2(CCN(c3cc(N)ccn3)CC2)c2ccccc21	13	12	50	> 10000	–
COc1ccc(C(=O)NC2(c3ccccc3)CCN(c3cc(N)ccn3)CC2)cc1Cl	69	59	50	343	–
COc1ccc(C(=O)N(c2cc(C)ccn2)C2CCN(c3cc(N)ccn3)CC2)cc1	12	–	–	–	–
CCOC(=O)N1CCN(C(=O)C2(c3ccccc3)CCN(c3cc(N)ccn3)CC2)CC1	62	24	17	–	–
COc1ccc(-n2c(=O)n(C3CCN(c4cc(N)ccn4)CC3)c3ncccc32)cc1	23	–	–	865	–
CN(C)C(=O)[C@H]1CC2(CCN(c3cc(N)ccn3)CC2)c2ccccc21	< 7	27	50	–	inhibition (INH) (Rattus norvegicus): 60%; clearance (Clearance in rat): > 70 mL/min/kg; Activity (Canis familiaris): Active
Nc1ccnc(N2CCC(C(=O)N3CCc4ccccc4C3)(c3ccccc3)CC2)c1	46	13	50	–	–
Nc1ccnc(N2CCC3(CC2)OC(c2ccccc2)c2ccccc23)c1 (stereo unspecified)	10	59	50	18	–
Nc1ccnc(N2CCC(N(C(=O)C3CCCCC3)c3ccccn3)CC2)c1	80	–	–	–	–
Nc1ccnc(N2CCC(C(=O)Nc3ccc4ccccc4n3)(c3ccccc3)CC2)c1	22	5	–	–	–
Nc1ccnc(N2CCC(n3c(=O)n(-c4ccccc4)c4cccnc43)CC2)c1	19	–	–	903	–
CC(=O)C1(c2ccccc2)CCN(c2cc(N)ccn2)CC1	< 7	263	50	–	Emax [5]: 100%; EC50 (Mu-type opioid receptor): > 10000 nM
Nc1ccnc(N2CCC(n3c(=O)n(CC4CC4)c4cccnc43)CC2)c1	13	–	–	746	–
Nc1ccnc(N2CCC(n3c(=O)n(Cc4ccccc4)c4cccnc43)CC2)c1	20	–	–	–	–
COc1cccc(C(=O)N(c2ccccn2)C2CCN(c3cc(N)ccn3)CC2)c1	17	–	–	9690	–
Nc1ccnc(N2CCC3(CC2)OCc2ccccc23)c1	–	308	50	–	–
Nc1ccnc(N2CCC(N(C(=O)C3CC3)c3ccccn3)CC2)c1	< 7	–	–	–	–
COc1ccc(CNC(=O)C2(c3ccccc3)CCN(c3cc(N)ccn3)CC2)cc1	40	17	50	–	–
